# Experimental data reported in ChEMBL document CHEMBL1135739, “Radiolabeled amino acids for tumor imaging with PET: radiosynthesis and biological evaluation of 2-amino-3-[18F]fluoro-2-methylpropanoic acid and 3-[18F]fluoro-2-methyl-2-(methylamino)propanoic acid” (J Med Chem, 2002).
# Several values for one entry are separate records, joined by “and”; a condition that tells them apart may be missing. Equal entries are not always repeated.
# Tests used:
# [1] = species: Rattus norvegicus; experiment: Radioactivity distribution in lung of normal fischer rat after injection of [18F]-fluoro-2-methyl-2-(methylamino)propanoic acid after 5 min.; assay type: ADME, organism-based; conditions: in vivo
# Summary of the method: (§1)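 Male Fischer 344 rats (200–250 g), fed ad libitum, anesthetized with intramuscular ketamine:xylazine (1:1, 0.1 mL/100 g). About 85 μCi tracer in 0.3 mL sterile water was given by tail-vein catheter. Groups of four were killed at 5, 30, 60 or 120 min. Tissues were weighed and gamma-counted against dose standards, decay-corrected, and expressed as %ID/g (mean ± standard error).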
# [2] = species: Rattus norvegicus; experiment: Radioactivity distribution in lung of normal fischer rat after injection of [18F]-fluoro-2-methyl-2-(methylamino)propanoic acid after 60 min.; assay type: ADME, organism-based; conditions: in vivo, 1 h; summary of the method: as §1
# [3] = species: Rattus norvegicus; experiment: Radioactivity distribution in pancreas of normal fischer rat after injection of [18F]-fluoro-2-methyl-2-(methylamino)propanoic acid after 5 min.; assay type: ADME, organism-based; conditions: in vivo; summary of the method: as §1
# [4] = species: Rattus norvegicus; experiment: Radioactivity distribution in pancreas of normal fischer rat after injection of [18F]-fluoro-2-methyl-2-(methylamino)propanoic acid after 60 min.; assay type: ADME, organism-based; conditions: in vivo, 1 h; summary of the method: as §1
# [5] = species: Rattus norvegicus; experiment: Radioactivity distribution in muscle of normal fischer rat after injection of [18F]-fluoro-2-methyl-2-(methylamino)propanoic acid after 5 min.; assay type: ADME, organism-based, Muscle tissue; conditions: in vivo; summary of the method: as §1
# [6] = species: Rattus norvegicus; experiment: Radioactivity distribution in muscle of normal fischer rat after injection of [18F]-fluoro-2-methyl-2-(methylamino)propanoic acid after 60 min.; assay type: ADME, organism-based, Muscle tissue; conditions: in vivo, 1 h; summary of the method: as §1
# [7] = species: Rattus norvegicus; experiment: Radioactivity distribution in brain of normal fischer rat after injection of [18F]-fluoro-2-methyl-2-(methylamino)propanoic acid after 120 min.; assay type: ADME, organism-based; conditions: in vivo, 2 h
# Summary of the method: (§2)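 Normal male Fischer 344 rats (200–250 g), anesthetized with i.m. ketamine:xylazine (1:1), got ~85 μCi of tracer in 0.3 mL sterile water i.v. via tail-vein catheter. Groups of four were killed at 5, 30, 60 or 120 min. Tissues were weighed and gamma-counted against dose standards, and counts were decay-corrected to %ID/g. Results are mean ± standard error (n = 4), compared by one-way ANOVA.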
# [8] = species: Rattus norvegicus; experiment: Radioactivity distribution in heart of normal fischer rat after injection of [18F]-fluoro-2-methyl-2-(methylamino)propanoic acid after 120 min.; assay type: ADME, organism-based; conditions: in vivo, 2 h; summary of the method: as §2
# [9] = species: Rattus norvegicus; experiment: Radioactivity distribution in heart of normal fischer rat after injection of [18F]-fluoro-2-methyl-2-(methylamino)propanoic acid after 30 min.; assay type: ADME, organism-based; conditions: in vivo, 0.5 h; summary of the method: as §2
# [10] = species: Rattus norvegicus; experiment: Radioactivity distribution in heart of normal fischer rat after injection of [18F]-fluoro-2-methyl-2-(methylamino)propanoic acid after 5 min.; assay type: ADME, organism-based; conditions: in vivo; summary of the method: as §2
# [11] = species: Rattus norvegicus; experiment: Radioactivity distribution in heart of normal fischer rat after injection of [18F]-fluoro-2-methyl-2-(methylamino)propanoic acid after 60 min.; assay type: ADME, organism-based; conditions: in vivo, 1 h; summary of the method: as §2
# [12] = species: Rattus norvegicus; experiment: Radioactivity distribution in bone of normal fischer rat after injection of [18F]-fluoro-2-methyl-2-(methylamino)propanoic acid after 120 min.; assay type: ADME, organism-based, Bone element; conditions: in vivo, 2 h; summary of the method: as §2
# [13] = species: Rattus norvegicus; experiment: Radioactivity distribution in bone of normal fischer rat after injection of [18F]-fluoro-2-methyl-2-(methylamino)propanoic acid after 30 min.; assay type: ADME, organism-based, Bone element; conditions: in vivo, 0.5 h; summary of the method: as §2
# [14] = species: Rattus norvegicus; experiment: Radioactivity distribution in bone of normal fischer rat after injection of [18F]-fluoro-2-methyl-2-(methylamino)propanoic acid after 5 min.; assay type: ADME, organism-based, Bone element; conditions: in vivo; summary of the method: as §2
# [15] = species: Rattus norvegicus; experiment: Radioactivity distribution in bone of normal fischer rat after injection of [18F]-fluoro-2-methyl-2-(methylamino)propanoic acid after 60 min.; assay type: ADME, organism-based, Bone element; conditions: in vivo, 1 h; summary of the method: as §2
# [16] = species: Rattus norvegicus; experiment: Radioactivity distribution in liver of normal fischer rat after injection of [18F]-fluoro-2-methyl-2-(methylamino)propanoic acid after 120 min.; assay type: ADME, organism-based; conditions: in vivo, 2 h; summary of the method: as §1
# [17] = species: Rattus norvegicus; experiment: Radioactivity distribution in liver of normal fischer rat after injection of [18F]-fluoro-2-methyl-2-(methylamino)propanoic acid after 30 min.; assay type: ADME, organism-based; conditions: in vivo, 0.5 h; summary of the method: as §1
# [18] = species: Rattus norvegicus; experiment: Radioactivity distribution in liver of normal fischer rat after injection of [18F]-fluoro-2-methyl-2-(methylamino)propanoic acid after 5 min.; assay type: ADME, organism-based; conditions: in vivo; summary of the method: as §1
# [19] = species: Rattus norvegicus; experiment: Radioactivity distribution in liver of normal fischer rat after injection of [18F]-fluoro-2-methyl-2-(methylamino)propanoic acid after 60 min.; assay type: ADME, organism-based; conditions: in vivo, 1 h; summary of the method: as §1
# [20] = species: Rattus norvegicus; experiment: Radioactivity distribution in testis of normal fischer rat after injection of [18F]-fluoro-2-methyl-2-(methylamino)propanoic acid after 5 min.; assay type: ADME, organism-based; conditions: in vivo
# Summary of the method: (§3)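 Male Fischer 344 rats (200–250 g), fed ad libitum, under intramuscular ketamine:xylazine anesthesia, got ~85 μCi radiotracer in 0.3 mL sterile water by tail-vein catheter. Groups of four were killed at 5, 30, 60 or 120 min. Dissected tissues were weighed and gamma-counted with dose standards. Counts were decay-corrected and given as %ID/g, mean ± standard error. Tissues were compared by one-way ANOVA.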
# [21] = species: Rattus norvegicus; experiment: Radioactivity distribution in testis of normal fischer rat after injection of [18F]-fluoro-2-methyl-2-(methylamino)propanoic acid after 60 min.; assay type: ADME, organism-based; conditions: in vivo, 1 h; summary of the method: as §3
# [22] = species: Rattus norvegicus; experiment: Radioactivity distribution in tumor of tumor-bearing fischer rat after injection of [18F]-fluoro-2-methyl-2-(methylamino)propanoic acid after 5 min.; conditions: in vivo
# [23] = species: Rattus norvegicus; experiment: Radioactivity distribution in tumor of tumor-bearing fischer rat after injection of [18F]-fluoro-2-methyl-2-(methylamino)propanoic acid after 60 min.; conditions: in vivo, 1 h
# [24] = species: Rattus norvegicus; experiment: Radioactivity distribution in tumor of tumor-bearing fischer rat after injection of [18F]-fluoro-2-methyl-2-(methylamino)propanoic acid after 120 min.; conditions: in vivo, 2 h
smiles,measurement,setting,value
CNC(C)(C[18F])C(=O)O.Cl (centres undefined),ID/g,[1],0.53% and 0.61%
same,ID/g,[2],0.38% and 0.26%
same,ID/g,[3],2.73% and 2.95%
same,ID/g,[4],3.24% and 2.42%
same,ID/g,[5],0.16% and 0.22%
same,ID/g,[6],0.15% and 0.19%
same,ID/g,[7],0.03% and < 0.02%
same,ID/g,[8],0.17% and 0.19%
same,ID/g,[9],0.23%
same,ID/g,[10],0.22% and 0.34%
same,ID/g,[11],0.2% and 0.25%
same,ID/g,[12],0.2% and 0.19%
same,ID/g,[13],0.32%
same,ID/g,[14],0.34% and 0.33%
same,ID/g,[15],0.29% and 0.23%
same,ID/g,[16],0.58% and 0.41%
same,ID/g,[17],0.72%
same,ID/g,[18],0.79% and 0.94%
same,ID/g,[19],0.78% and 0.85%
same,ID/g,[20],0.17% and 0.19%
same,ID/g,[21],0.08%
same,ID/g,[22],1.29%
same,ID/g,[23],2.28%
same,ID/g,[24],1.94%
